Series [1] can be described thus: In vivo activity against murine M5076 tumor system at the dose of 25 mg/kg, activity expressed as KE. The class given is functional, Mus musculus. The method, boiled down:
(§1)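 M5076: ascitic fluid with ca. 10^6 cells inoculated ip into CD2F1 mice. Dosing started 24 h after inoculation and was then given every 4 days for four doses in total, from solutions or suspensions made fresh each day. Toxicity day survivors were scored on day 5. Body weight difference is day 14 minus day 1. %T/C is based on median survival time versus controls.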

Series [2] has as its system L1210. The experiment in a line: In vivo activity against murine L1210 tumor system at the dose of 50 mg/kg, activity expressed as body weight difference. The format is functional, Mus musculus. The method, boiled down: (§2)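 L1210 lymphocytic leukemia: ascitic fluid with ca. 10^6 cells injected ip into CD2F1 mice. Dosing started 24 h after inoculation and was repeated daily for five doses in total, from solutions or suspensions made fresh each day. Toxicity day survivors were scored on day 5. Body weight difference is day 5 minus day 1. %T/C is based on median survival time versus controls.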

For series [3], the system named is MX1. Kind of series: In vivo activity against murine MX-1 tumor system at the dose of 75 mg/kg, activity expressed as %T/C. The format is functional, Mus musculus.
Series [4] in a line: In vivo activity against murine M5076 tumor system at the dose of 50 mg/kg, activity expressed as body weight difference. The format is functional, Mus musculus.
Series [5] is described as follows: Effect of phosphate buffer on the hydrolysis of alpha Fluoropyridinium Moity at the concentration of 0.05M, pH 6.5, 25 degree C. The format is ADME. The method, boiled down: (§3)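 α-Fluoropyridinium hydrolysis to pyridone in phosphate buffer at 0.02, 0.05 or 0.10 M, pH 6.5 or 8.0, ionic strength […] °C. Pyridinium UV absorbance maximum followed with time to give pseudo-first-order kobs and half-life.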

Series [6] is described as follows: Half life at the pH 7.0. The conditions noted are these: buffer. The class given is ADME. The method, boiled down:
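Pyridinium-to-pyridone hydrolysis in 0.05 M phosphate buffer, ionic strength 0.25 M, 25 °C. pH set by meter. Loss of the pyridinium UV absorption maximum was followed over time to give pseudo-first-order k_obs and half-life.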

Series [7] concerns MX1. The experiment in a line: In vivo activity against murine MX-1 tumor system at the dose of 75 mg/kg, activity expressed as body weight difference. The class given is functional, Mus musculus.
Series [8] can be described thus: Effect of phosphate buffer on the hydrolysis of alpha Fluoropyridinium Moity at the concentration of 0.02M, pH 8.0, 25 degree C. The class given is ADME. The method, boiled down:
as §3

The nature of series [9]: Half life at the ionic strength 0.10 M NaCl. The class given is ADME. The method, boiled down: (§4)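 Pyridinium salt in 0.02 M phosphate buffer, pH 7.4, 25 °C, with NaCl varied 0.10–1.0 M. Loss of the pyridinium chromophore's UV absorbance maximum (conversion to pyridone) followed over time. Pseudo-first-order kobs and half-life derived from that decay.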
Series [10] in a line: Effect of Ionic strength (0.10 M NaCl)on the hydrolysis of pyridinium Moity in 0.02 M buffer concentration, pH 7.4,25 degree C. The format is ADME. The method, boiled down: as §4
Series [11] in a line: In vivo activity against murine M5076 tumor system at the dose of 25 mg/kg, activity expressed as body weight difference. The class given is functional, Mus musculus. The method, boiled down: as §1
Series [12] in a line: Effect of phosphate buffer on the hydrolysis of alpha Fluoropyridinium Moity at the concentration of 0.10M, pH 6.5, 25 degree C. The format is ADME. The method, boiled down: as §3
Series [13] can be described thus: Effect of pH on the hydrolysis of pyridinium Moity in 0.05 M buffer concentration at the pH 8.0. The class given is ADME. In outline: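 Pyridinium salt in 0.05 M phosphate buffer, pH 6.0–8.0 (set by pH meter), ionic strength 0.25 M, 25 °C. Decrease in the pyridinium UV absorbance maximum followed over time to give pseudo-first-order kobs and half-life.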
Series [14] deals with P388. The experiment in a line: In vivo activity against P388 Lymphocytic Leukemia in CD2F1 mice at the dose of 25 mg/kg, activity expressed as body weight difference; T-C. The format is functional, Mus musculus. In outline: (§5)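 CD2F1 mice were inoculated with ascitic fluid holding ca. 10^6 P388 cells. Drug was given daily from 24 h after inoculation, from solutions or suspensions made fresh each day, some as a saline suspension. TDS is survivors/initial animals on day 5. BWD is body weight on day 5 minus day 1. %T/C compares median survival of treated and control mice.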

Series [15] is described as follows: Effect of pH on carbamate hydrolysis in 0.05 M buffer concentration at the pH 6.0, 25 degree C. The class given is ADME. The method, boiled down:
(§6)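 Bis-carbamate in acetonitrile–water (1:1; buffer added to a 0.5 mg/mL acetonitrile solution), 0.05 M buffer, ionic strength 0.136 (KCl), 25 ± 0.1 °C. Buffers: phosphate pH 2.0; citrate pH 3.0–3.5; succinate pH 4.0; acetate pH 5.0; phosphate pH 6.0–8.0; borate pH 9.0; carbonate pH 10.0. HPLC bis-carbamate peak-area loss, ln(area0/areat) vs time slope = kobs. Duplicates averaged.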

Series [16] has as its system P388. Kind of series: In vivo activity against P388 Lymphocytic Leukemia in CD2F1 mice at the dose of 50 mg/kg, activity expressed as body weight difference; T-C. The format is functional, Mus musculus. The method, boiled down:
as §5

Series [17] is described as follows: In vivo activity against murine M5076 tumor system at the dose of 100 mg/kg, activity expressed as body weight difference; T-C. The class given is functional, Mus musculus. In outline: as §1
Series [18] can be described thus: In vivo activity against murine M5076 tumor system at the dose of 166.7 mg/kg, activity expressed as TDS; 4/10. The class given is functional, Mus musculus. In outline:
as §1

In series [19] the test system is L1210. Kind of series: In vivo activity against murine L1210 tumor system at the dose of 36 mg/kg, activity expressed as KE. The format is functional, Mus musculus. In outline:
as §2

The nature of series [20]: Half life at the pH 3.0. The class given is ADME. The conditions noted are these: buffer. The method, boiled down: as §6
In series [21] the test system is L1210. The experiment in a line: In vivo activity against murine L1210 tumor system at the dose of 21.6 mg/kg, activity expressed as TDS; 6/6. The class given is functional, Mus musculus. In outline: as §2
Series [22] is described as follows: Half life at the concentration of 0.025 M. The class given is ADME.
Series [23] in a line: Effect of pH on carbamate hydrolysis in 0.05 M buffer concentration at the pH 7.4, 25 degree C. The class given is ADME. In outline:
as §6

Series [24] has as its system P388. The experiment in a line: In vivo activity against P388 Lymphocytic Leukemia in CD2F1 mice at the dose of 200 mg/kg, activity expressed as TDS; 6/6. The class given is functional, Mus musculus. The method, boiled down:
as §5

Series [25] in a line: Effect of phosphate buffer on carbamate hydrolysis in acetonitrile-water at the concentration of 0.025 M on pH 3.0, 25 degree C. The format is ADME. Particulars: in the assay text read “citrate buffer” for “phosphate buffer”. The method, boiled down:
(§7)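 Bis-carbamate in acetonitrile–water (1:1), 25 ± 0.1 °C. Citrate buffer at pH 3.0 or phosphate buffer at pH 7.4, at 0.01, 0.025 or 0.05 M, ionic strength 0.136 (KCl). Kinetics followed by HPLC as the decrease in bis-carbamate peak area. The regression slope of ln(area0/areat) vs time gave pseudo-first-order kobs. Duplicates averaged.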

Series [26] in a line: Effect of phosphate buffer on carbamate hydrolysis in acetonitrile-water at the concentration of 0.025 M on pH 7.4, 25 degree C. The format is ADME. In outline:
as §7

The nature of series [27]: In vivo activity against murine M5076 tumor system at the dose of 100 mg/kg, activity expressed as KE. The format is functional, Mus musculus. In outline:
as §1

Series [28] has as its system L1210. The experiment in a line: In vivo activity against murine L1210 tumor system at the dose of 21.6 mg/kg, activity expressed as KE. The format is functional, Mus musculus. The method, boiled down: as §2
Series [29] deals with L1210. The experiment in a line: In vivo activity against murine L1210 tumor system at the dose of 60 mg/kg, activity expressed as body weight difference; T-C. The format is functional, Mus musculus. The method, boiled down:
as §2

Series [30] deals with L1210. Kind of series: In vivo activity against murine L1210 tumor system at the dose of 166.7 mg/kg, activity expressed as TDS; 5/6. The class given is functional, Mus musculus. The method, boiled down: as §2
A short description of series [31]: Half life at the pH 10.0. The class given is ADME. Particulars: buffer. In outline: as §6

For orientation: T/C means the ratio of treated to control. A word on the half-life: it is how long it takes for the measured level to halve. A lower half-life goes with rapid decline. For `CC(C)NC(=O)OCc1c(COC(=O)NC(C)C)c(-c2cc[n+](C)c(F)c2)n2c1CCC2.[I-]`, the KE in series [1] is -1.98. Moreover, the BWD is reported as -0.8 g in the series on L1210 [2], 1.4 g in [4], 0.2 g in the series with MX1 [7] and 0.4 g in series [11]. The molecule also displayed a T/C in the series on MX1 [3] of 34%. Further, the K obs in [5] turned out to be 0.0072 min⁻¹; in series [8], 0.0132 min⁻¹; in [10] it was 0.024 min⁻¹; in series [12], 0.0138 min⁻¹; in series [13] it was 0.052 min⁻¹. The values for the half-life in series [6] and in series [9] were 33.8 min and 29.1 min, respectively.

As to `CC(C)NC(=O)OCc1c(COC(=O)NC(C)C)c(-c2ccn(C)c(=O)c2)n2c1CCC2`, the BWD was -0.6 g in the series with P388 [14], -0.6 g in the series on P388 [16], -1.3 g in series [17] and -3.2 g in the series with L1210 [29]. For the same molecule, the K obs in [15] stood at 0.0135 min⁻¹; in [23], 0.013 min⁻¹; in series [25] it was 0.0342 min⁻¹; in series [26] it was 0.0134 min⁻¹. Also, the TDS amounted to 4 in [18], 6 in the series on L1210 [21], 6 in the series with P388 [24] and 5 in the series on L1210 [30]. Also, the figures for the KE (in the series on L1210 [19]; in [27]; in the series with L1210 [28]) were -0.86, -1.49 and -0.86, respectively. In addition, the half-life in series [20] was determined as 22.8 min; in [22], 20.3 min; in series [31], 52.3 min.

The values above are taken from ChEMBL document CHEMBL1124794, “Synthesis, chemistry, and antineoplastic activity of alpha-halopyridinium salts: potential pyridone prodrugs of acylated vinylogous carbinolamine tumor inhibitors” (J Med Chem, 1990).
